Measurements from ChEMBL document CHEMBL1124339, “Conformationally restricted analogues of atriopeptin(103-125)amide” (J Med Chem, 1989).
Positions of bridges follow the written chain, without caps; N, C: chain ends. Non-standard residues stand in square brackets, D forms with d. Residues, ends and D or L forms follow the SMILES beside them. *: point of attachment. hCys = N[C@@H](CCS)C(=O)O; Acm = CC(=O)NC*

Columns and labels:
[1] = species on record: Oryctolagus cuniculus; assay: Relative binding potency towards vasorelaxant binding site compared to AP(103-126)
Summary of the method: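 Varied unlabeled peptide concentrations; started by adding membranes; 30 min at 25 °C. Filtration with ice-cold buffer, then gamma counting. Nonspecific binding measured with 10^-6 M unlabeled reference peptide. Specific binding fitted by nonlinear least squares.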

[2] = system: Atrial natriuretic peptide receptor 3 (Oryctolagus cuniculus); assay: Relative binding potency towards non-vasorelaxant binding site compared to AP(103-126)
[3] = Vasorelaxant activity in norepinephrine-contracted rabbit aortic rings, compared to AP(103-126); type: functional, Oryctolagus cuniculus, Aorta

| SMILES | Relative potency [1] | Relative potency [2] | Relative potency [3] |
| --- | --- | --- | --- |
| CC[C@H](C)[C@@H]1NC(=O)[C@H](CCCN=C(N)N)NC(=O)[C@H](CC(=O)O)NC(=O)[C@H]([C@@H](C)CC)NC(=O)[C@H](CCCN=C(N)N)NC(=O)[C@@H](CSCNC(C)=O)NC(=O)CNC(=O)[C@H](Cc2ccccc2)NC(=O)[C@@H](NC(=O)[C@H](CO)NC(=O)[C@@H](N)CO)CSSC[C@@H](C(=O)NCC(=O)N[C@@H](CC(C)C)C(=O)NCC(=O)N[C@@H](CSCNC(C)=O)C(=O)N[C@@H](CC(N)=O)C(=O)N[C@@H](CO)C(=O)N[C@@H](Cc2ccccc2)C(=O)N[C@@H](CCCN=C(N)N)C(N)=O)NC(=O)[C@H](CCC(N)=O)NC(=O)[C@H](C)NC(=O)CNC1=O | 0.014 | 3.1 |  |
| CC[C@H](C)[C@@H]1NC(=O)[C@H](CCCN=C(N)N)NC(=O)[C@H](CC(=O)O)NC(=O)[C@H]([C@@H](C)CC)NC(=O)[C@H](CCCN=C(N)N)NC(=O)[C@@H](CSCNC(C)=O)NC(=O)CNC(=O)[C@H](Cc2ccccc2)NC(=O)[C@@H](NC(=O)[C@H](CO)NC(=O)[C@@H](N)CO)CSSC[C@@H](C(=O)N[C@@H](CC(N)=O)C(=O)N[C@@H](CO)C(=O)N[C@@H](Cc2ccccc2)C(=O)N[C@@H](CCCN=C(N)N)C(N)=O)NC(=O)CNC(=O)[C@H](CC(C)C)NC(=O)CNC(=O)[C@H](CO)NC(=O)[C@H](CCC(N)=O)NC(=O)[C@H](C)NC(=O)CNC1=O | 4.3 | 4.3 |  |
| CC[C@H](C)[C@@H]1NC(=O)[C@H](CCCN=C(N)N)NC(=O)[C@H](CC(=O)O)NC(=O)[C@H]([C@@H](C)CC)NC(=O)[C@H](CCCN=C(N)N)NC(=O)[C@@H](NC(=O)CNC(=O)[C@H](Cc2ccccc2)NC(=O)[C@H](CSCNC(C)=O)NC(=O)[C@H](CO)NC(=O)[C@@H](N)CO)CSSC[C@@H](C(=O)N[C@@H](CC(N)=O)C(=O)N[C@@H](CO)C(=O)N[C@@H](Cc2ccccc2)C(=O)N[C@@H](CCCN=C(N)N)C(N)=O)NC(=O)CNC(=O)[C@H](CC(C)C)NC(=O)CNC(=O)[C@H](CSCNC(C)=O)NC(=O)[C@H](CCC(N)=O)NC(=O)[C@H](C)NC(=O)CNC1=O (H-SSC(Acm)FGCRIDRIGAQC(Acm)GLGCNSFR-NH2; disulfide 6-19) |  |  | 0.0022 |
| CC[C@H](C)[C@@H]1NC(=O)[C@H](CCCN=C(N)N)NC(=O)[C@H](CC(=O)O)NC(=O)[C@H]([C@@H](C)CC)NC(=O)[C@H](CCCN=C(N)N)NC(=O)CNC(=O)CNC(=O)[C@H](Cc2ccccc2)NC(=O)[C@@H](NC(=O)[C@H](CO)NC(=O)[C@@H](N)CO)CSSC[C@@H](C(=O)N[C@@H](CC(N)=O)C(=O)N[C@@H](CO)C(=O)N[C@@H](Cc2ccccc2)C(=O)N[C@@H](CCCN=C(N)N)C(N)=O)NC(=O)CNC(=O)[C@H](CC(C)C)NC(=O)CNC(=O)[C@H](CO)NC(=O)[C@H](CCC(N)=O)NC(=O)[C@H](C)NC(=O)CNC1=O |  |  | 1.7 |
| CC[C@H](C)[C@@H]1NC(=O)[C@H](CCCN=C(N)N)NC(=O)[C@H](CC(=O)O)NC(=O)[C@H]([C@@H](C)CC)NC(=O)[C@H](CCCN=C(N)N)NC(=O)[C@@H]2CCSSC[C@H](NC(=O)[C@H](CCC(N)=O)NC(=O)[C@H](C)NC(=O)CNC1=O)C(=O)NCC(=O)N[C@@H](CC(C)C)C(=O)NCC(=O)N[C@H](C(=O)N[C@@H](CC(N)=O)C(=O)N[C@@H](CO)C(=O)N[C@@H](Cc1ccccc1)C(=O)N[C@@H](CCCN=C(N)N)C(N)=O)CSSC[C@H](NC(=O)[C@H](CO)NC(=O)[C@@H](N)CO)C(=O)N[C@@H](Cc1ccccc1)C(=O)NCC(=O)N2 (H-SSCFG[hCys]RIDRIGAQCGLGCNSFR-NH2; disulfide 3-19, 6-15) |  |  | 0.049 |
| CC[C@H](C)[C@@H]1NC(=O)[C@H](CCCN=C(N)N)NC(=O)[C@H](CC(=O)O)NC(=O)[C@H]([C@@H](C)CC)NC(=O)[C@H](CCCN=C(N)N)NC(=O)[C@@H](CSCNC(C)=O)NC(=O)CNC(=O)[C@H](Cc2ccccc2)NC(=O)[C@@H](NC(=O)[C@H](CO)NC(=O)[C@@H](N)CO)CSSC[C@@H](C(=O)N[C@@H](CC(N)=O)C(=O)N[C@@H](CO)C(=O)N[C@@H](Cc2ccccc2)C(=O)N[C@@H](CCCN=C(N)N)C(N)=O)NC(=O)CNC(=O)[C@H](CC(C)C)NC(=O)CNC(=O)[C@@H](CSCNC(C)=O)NC(=O)[C@H](CCC(N)=O)NC(=O)[C@H](C)NC(=O)CNC1=O |  |  | 0.044 |
| CC[C@H](C)[C@@H]1NC(=O)[C@H](CCCN=C(N)N)NC(=O)[C@H](CC(=O)O)NC(=O)[C@H]([C@@H](C)CC)NC(=O)[C@H](CCCN=C(N)N)NC(=O)[C@H](CCSCNC(C)=O)NC(=O)CNC(=O)[C@H](Cc2ccccc2)NC(=O)[C@@H](NC(=O)[C@H](CO)NC(=O)[C@@H](N)CO)CSSC[C@@H](C(=O)N[C@@H](CC(N)=O)C(=O)N[C@@H](CO)C(=O)N[C@@H](Cc2ccccc2)C(=O)N[C@@H](CCCN=C(N)N)C(N)=O)NC(=O)CNC(=O)[C@H](CC(C)C)NC(=O)CNC(=O)[C@H](CCSCNC(C)=O)NC(=O)[C@H](CCC(N)=O)NC(=O)[C@H](C)NC(=O)CNC1=O |  |  | 0.068 |
| CC[C@H](C)[C@@H]1NC(=O)[C@H](CCCN=C(N)N)NC(=O)[C@H](CC(=O)O)NC(=O)[C@H]([C@@H](C)CC)NC(=O)[C@H](CCCN=C(N)N)NC(=O)[C@H]2CSSC[C@@H](NC(=O)[C@H](CCC(N)=O)NC(=O)[C@H](C)NC(=O)CNC1=O)C(=O)NCC(=O)N[C@@H](CC(C)C)C(=O)NCC(=O)N[C@H](C(=O)N[C@@H](CC(N)=O)C(=O)N[C@@H](CO)C(=O)N[C@@H](Cc1ccccc1)C(=O)N[C@@H](CCCN=C(N)N)C(N)=O)CSSC[C@H](NC(=O)[C@H](CO)NC(=O)[C@@H](N)CO)C(=O)N[C@@H](Cc1ccccc1)C(=O)NCC(=O)N2 |  |  | 0.0073 |
| CC[C@H](C)[C@@H]1NC(=O)[C@H](CCCN=C(N)N)NC(=O)[C@H](CC(=O)O)NC(=O)[C@H]([C@@H](C)CC)NC(=O)[C@H](CCCN=C(N)N)NC(=O)[C@H](CSCNC(C)=O)NC(=O)CNC(=O)[C@H](Cc2ccccc2)NC(=O)[C@@H](NC(=O)[C@H](CO)NC(=O)[C@@H](N)CO)CSSC[C@@H](C(=O)N[C@@H](CC(N)=O)C(=O)N[C@@H](CO)C(=O)N[C@@H](Cc2ccccc2)C(=O)N[C@@H](CCCN=C(N)N)C(N)=O)NC(=O)CNC(=O)[C@H](CC(C)C)NC(=O)CNC(=O)[C@H](CSCNC(C)=O)NC(=O)[C@H](CCC(N)=O)NC(=O)[C@H](C)NC(=O)CNC1=O |  |  | 0.43 |
| CC[C@H](C)[C@@H]1NC(=O)[C@H](CCCN=C(N)N)NC(=O)[C@H](CC(=O)O)NC(=O)[C@H]([C@@H](C)CC)NC(=O)[C@H](CCCN=C(N)N)NC(=O)CNC(=O)CNC(=O)[C@H](Cc2ccccc2)NC(=O)[C@@H](NC(=O)[C@H](CO)NC(=O)[C@@H](N)CO)CSSC[C@@H](C(=O)N[C@@H](CC(N)=O)C(=O)N[C@@H](CO)C(=O)N[C@@H](Cc2ccccc2)C(=O)N[C@@H](CCCN=C(N)N)C(N)=O)NC(=O)CNC(=O)[C@H](CC(C)C)NC(=O)CNC(=O)[C@H](CSCNC(C)=O)NC(=O)[C@H](CCC(N)=O)NC(=O)[C@H](C)NC(=O)CNC1=O |  |  | 0.21 |
| CC[C@H](C)[C@@H]1NC(=O)[C@H](CCCN=C(N)N)NC(=O)[C@H](CC(=O)O)NC(=O)[C@H]([C@@H](C)CC)NC(=O)[C@H](CCCN=C(N)N)NC(=O)[C@H](CSCNC(C)=O)NC(=O)CNC(=O)[C@H](Cc2ccccc2)NC(=O)[C@@H](NC(=O)[C@H](CO)NC(=O)[C@@H](N)CO)CSSC[C@@H](C(=O)NCC(=O)N[C@@H](CC(C)C)C(=O)NCC(=O)N[C@@H](CSCNC(C)=O)C(=O)N[C@@H](CC(N)=O)C(=O)N[C@@H](CO)C(=O)N[C@@H](Cc2ccccc2)C(=O)N[C@@H](CCCN=C(N)N)C(N)=O)NC(=O)[C@H](CCC(N)=O)NC(=O)[C@H](C)NC(=O)CNC1=O |  |  | 0.042 |
| CC[C@H](C)[C@@H]1NC(=O)[C@H](CCCN=C(N)N)NC(=O)[C@H](CC(=O)O)NC(=O)[C@H]([C@@H](C)CC)NC(=O)[C@H](CCCN=C(N)N)NC(=O)[C@H](CCSCNC(C)=O)NC(=O)CNC(=O)[C@H](Cc2ccccc2)NC(=O)[C@@H](NC(=O)[C@H](CO)NC(=O)[C@@H](N)CO)CSSC[C@@H](C(=O)N[C@@H](CC(N)=O)C(=O)N[C@@H](CO)C(=O)N[C@@H](Cc2ccccc2)C(=O)N[C@@H](CCCN=C(N)N)C(N)=O)NC(=O)CNC(=O)[C@H](CC(C)C)NC(=O)CNC(=O)[C@H](CSCNC(C)=O)NC(=O)[C@H](CCC(N)=O)NC(=O)[C@H](C)NC(=O)CNC1=O |  |  | 0.24 |
| CC[C@H](C)[C@H](NC(=O)[C@H](CC/N=C(/N)NO)NC(=O)[C@H](CC(=O)O)NC(=O)[C@@H](NC(=O)[C@H](CCN=C(N)N)NC(=O)[C@H](CSCNC(C)=O)NC(=O)CNC(=O)[C@H](Cc1ccccc1)NC(=O)[C@H](CSCNC(C)=O)NC(=O)[C@H](CO)NC(=O)[C@@H](N)CO)[C@@H](C)CC)C(=O)NCC(=O)N[C@@H](C)C(=O)N[C@@H](CCC(N)=O)C(=O)C1SSC[C@@H](C(=O)N[C@@H](CC(N)=O)C(=O)CN[C@@H](CO)C(=O)N[C@@H](Cc2ccccc2)C(=O)N[C@@H](CCCN=C(N)N)C(N)=O)NC(=O)CNC(=O)[C@H](CC(C)C)NC(=O)CNC(=O)[C@H]1N (stereo in doubt; 9a) |  |  | 0.028 |
| CC[C@H](C)[C@H](NC(=O)[C@H](CC/N=C(/N)NO)NC(=O)[C@H](CC(=O)O)NC(=O)[C@@H](NC(=O)[C@H](CCN=C(N)N)NC(=O)[C@H](CSCNC(C)=O)NC(=O)CNC(=O)[C@H](Cc1ccccc1)NC(=O)[C@H](CSCNC(C)=O)NC(=O)[C@H](CO)NC(=O)[C@@H](N)CO)[C@@H](C)CC)C(=O)NCC(=O)N[C@@H](C)C(=O)N[C@@H](CCC(N)=O)C(=O)C1SSC[C@@H](C(=O)N[C@@H](CC(N)=O)C(=O)CN[C@@H](CO)C(=O)N[C@@H](Cc2ccccc2)C(=O)N[C@@H](CCCN=C(N)N)C(N)=O)NC(=O)CNC(=O)[C@H](CC(C)C)NC(=O)CNC(=O)[C@H]1N (stereo in doubt; 9b) |  |  | 0.013 |
| CC[C@H](C)[C@@H]1NC(=O)[C@H](CCCN=C(N)N)NC(=O)[C@H](CC(=O)O)NC(=O)[C@H]([C@@H](C)CC)NC(=O)[C@H](CCCN=C(N)N)NC(=O)[C@H](CSCNC(C)=O)NC(=O)CNC(=O)[C@H](Cc2ccccc2)NC(=O)[C@@H](NC(=O)[C@H](CO)NC(=O)[C@@H](N)CO)CSSC[C@@H](C(=O)N[C@@H](CC(N)=O)C(=O)N[C@@H](CO)C(=O)N[C@@H](Cc2ccccc2)C(=O)N[C@@H](CCCN=C(N)N)C(N)=O)NC(=O)CNC(=O)[C@H](CC(C)C)NC(=O)CNC(=O)[C@H](CO)NC(=O)[C@H](CCC(N)=O)NC(=O)[C@H](C)NC(=O)CNC1=O |  |  | 1.03 |
